STAT3 activator – activators of IL-6 induced STAT3 signaling | U3A cells, IL-6 STAT3-luciferase reporter, luminescence; 100% = signal with IL-6 EC80 alone | activation (% of control), % at 5.6 µM | 190,000 tested, 0.91% active | AID 871;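 active = activation above the screen-wide mean of compound activation plus 3 SD, cut at about 130% in these data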;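 also: 0% = background luminescence of wells with medium and substrate only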
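Test system: Human STAT1-deficient U3A cells with stable STAT3-luciferase reporter | Also added: Interleukin-6, 33 ng/mL | Timing: Compound pre-incubation 1 h before IL-6, then 6 h stimulation at 37 °C | Technique: Luciferase reporter luminescence | Read-out: Percent of IL-6-only median luminescence | Benchmarks: IL-6-only wells as 100% reference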
TNF necrop inh – blocks TNF-alpha induced death of Jurkat FADD-/- cells | activation (protection from cell death), % at 10 µM | 220,000 tested, 0.068% active | AID 463075 | Jurkat FADD-/- TNF necroptosis rescue, ATP luminescence, 24 h; 0 = TNF only, 100 = no-TNF cells;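 active = activation, meaning protection from cell death, of at least 50% relative to plate controls; inactive = activation below 50%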;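 also: necroptosis triggered by 40 ng/mL TNF-alpha added together with compound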
STAT1 blocker – inhibitors of IFN-gamma induced STAT1 signaling. NIH 3T3 STAT1-luciferase reporter, luminescence. inhibition, % at 5.5 µM. 200,000 tested, 0.35% active. AID 920;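 active = inhibition above a set limit, the mean inhibition across all tested compounds plus 3 SD, cut at about 34% in these data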;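 also: 0% = IFN-gamma with DMSO and 100% = IFN-gamma with 300 µM nifuroxazide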
STAT3 blocker – inhibitors of IL-6 induced STAT3 signaling; U3A cells, IL-6 STAT3-luciferase reporter, luminescence; host cell line lacks STAT1; inhibition, % at 5.5 µM; 190,000 tested, 0.89% active;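 active = inhibition above the mean inhibition across all screened compounds plus 3 SD, cut at about 44% in these data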;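 also: 0% = DMSO only wells and 100% = 100 µM nifuroxazide control wells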
zVAD death inh – L929 zVAD cell death inhibition; viability rescue, % at 10 µM; AID 1377; 220,000 tested, 0.38% active; L929 zVAD necroptosis rescue, ATP luminescence, 24 h; with zVAD 60 µM;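 active = activation, scaled between plate controls, above about 75%, limit read from the data; inactive = activation under that limit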;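 also: 0% = zVAD with DMSO and 100% = DMSO alone without zVAD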
Active calls of the source: *. Shown are actives, neighbours in structure and some others; about 2.1% of the full set was active somewhere.

CC1=CC2=NC(=O)/C(=C\c3ccc(-c4cccc(Cl)c4)o3)C(=N)N2O1 was read as STAT3 activator 93, TNF necrop inh -2, STAT1 blocker 8, STAT3 blocker 8 and zVAD death inh 0.
CCOc1ccc(C2CC(c3ccc(OC)c(OC)c3)n3nc(N)nc3N2)cc1 (centres undefined) was read as STAT3 activator 96, TNF necrop inh 1, STAT1 blocker 12, STAT3 blocker 4 and zVAD death inh 0.
For CC1CCC(C(C)C)C(OC(=O)Cn2c(-c3ccc(F)cc3)[n+](C)c3ccccc32)C1 (centres undefined) the results were STAT3 activator 87, TNF necrop inh -5, STAT1 blocker 5, STAT3 blocker 18 and zVAD death inh 2.
`Cc1occc1C(=O)NNC(=S)NCc1ccccc1` gave STAT3 activator 90, TNF necrop inh 0, STAT1 blocker 4, STAT3 blocker 19 and zVAD death inh 0.
For CCOc1ccc2nc(NC(=O)CN3CCOCC3)sc2c1 the results were STAT3 activator 95, TNF necrop inh 2, STAT1 blocker -21, STAT3 blocker 9 and zVAD death inh 74.
CCC(=O)N1CCN(c2ccnc3cc(Cl)ccc23)CC1 was read as TNF necrop inh 4 and zVAD death inh 3.
`Cc1ccc(NC(=O)C2COc3ccccc3O2)nc1` (centres undefined) gave STAT3 activator 127, TNF necrop inh 89*, STAT1 blocker -14, STAT3 blocker -31 and zVAD death inh 1.
`CS(=O)(=O)Nc1cccc2cccnc12` gave STAT3 activator 102, TNF necrop inh -1, STAT1 blocker 1, STAT3 blocker 0 and zVAD death inh 0.
O=C(CC(Nc1ccc(F)cc1)C(=O)O)c1ccccc1 (centres undefined) was read as STAT3 activator 55, TNF necrop inh 0, STAT1 blocker -52, STAT3 blocker 54* and zVAD death inh 0.
For COC(=O)[C@H](C)NC(=O)Nc1ccc(OC)c(OC)c1 the results were STAT3 activator 99, TNF necrop inh -2, STAT1 blocker -5, STAT3 blocker 7 and zVAD death inh 0.
`COc1ccc(C2CN=NC2C(=O)c2ccccc2)cc1` (centres undefined) gave TNF necrop inh 79* and zVAD death inh 0.
`OC(CSc1c(Cl)cccc1Cl)CN1CCN(c2ccc(F)cc2)CC1` (centres undefined) gave STAT3 activator 92, TNF necrop inh -1, STAT1 blocker 4, STAT3 blocker 16 and zVAD death inh 0.
For Fc1ccc(C2c3[nH]c4ccccc4c3CCN2CCCn2cccn2)cc1 (centres undefined) the results were TNF necrop inh 3 and zVAD death inh 0.
`Cc1oc(-c2nc3ccccc3n2C)cc1C(=O)c1ccccc1` gave STAT3 activator 42, TNF necrop inh -4, STAT1 blocker 39*, STAT3 blocker 73* and zVAD death inh 0.
For COC(CNC(=O)c1ccc2c(c1)ncn2-c1ccc(F)cc1F)OC the results were STAT3 activator 100, TNF necrop inh 2, STAT1 blocker -2, STAT3 blocker 2 and zVAD death inh 13.
For O=C(OCCOCCN=C1NS(=O)(=O)c2ccccc21)c1ccncc1 the results were STAT3 activator 98, TNF necrop inh 0, STAT1 blocker 5, STAT3 blocker 6 and zVAD death inh 1.
Screening COc1ccc(NC(=O)/C(C#N)=C\c2cc(C)n(-c3ccc4c(c3)OCO4)c2C)cc1 returned STAT3 activator 119, TNF necrop inh 2, STAT1 blocker -7, STAT3 blocker -19 and zVAD death inh 1.
Screening CCOc1ccc(NC(=O)CSc2nc3c([nH]c4ccccc43)c(=O)n2C)cc1 returned STAT3 activator 134*, TNF necrop inh 1, STAT1 blocker 14, STAT3 blocker -29 and zVAD death inh 0.
`COc1ccc(-c2nc3c(-c4ccccc4)cnn3cc2C)cc1F` gave STAT3 activator 91, TNF necrop inh 51*, STAT1 blocker -18, STAT3 blocker 14 and zVAD death inh 1.
`CCn1c(O)c(C2=c3ccccc3=NC2=O)c2cc(Br)ccc21` gave STAT3 activator 134*, TNF necrop inh -3, STAT1 blocker 1, STAT3 blocker -35 and zVAD death inh 1.
`OC(CN1CCN(c2cccc(C(F)(F)F)c2)CC1)c1c[nH]c2ccccc12` (centres undefined) gave STAT3 activator 135*, TNF necrop inh -5, STAT1 blocker 7, STAT3 blocker -38 and zVAD death inh 0.
For COc1ccc(N2CCN(C(=O)c3cc4c(-c5ccc(Cl)cc5)nn(C)c4s3)CC2)cc1 the results were STAT3 activator 133*, TNF necrop inh 2, STAT1 blocker 12, STAT3 blocker -30 and zVAD death inh 1.
Screening Cc1nc(SCC(=O)Nc2nc3ccccc3s2)c(C#N)c(C)c1C returned STAT3 activator 27, TNF necrop inh 8, STAT1 blocker 58*, STAT3 blocker 88* and zVAD death inh 1.
Screening Cc1ccc(S(=O)(=O)NCc2ccc(C(=O)NCCCN3CCC(Cc4ccccc4)CC3)cc2)cc1 returned STAT3 activator 94, TNF necrop inh 1, STAT1 blocker 4, STAT3 blocker 12 and zVAD death inh 0.
c1ccc(C[n+]2cccc3c4ccccc4ccc32)cc1 was read as STAT3 activator 57, TNF necrop inh -10, STAT1 blocker 21, STAT3 blocker 60* and zVAD death inh 0.
`CC(Oc1ccc(Cl)cc1)C(=O)Nc1sccc1C(N)=O` (centres undefined) gave STAT3 activator 85, TNF necrop inh 0, STAT1 blocker 11, STAT3 blocker 24 and zVAD death inh 1.
For O=S(=O)(NCc1cn2ccsc2n1)c1ccc(Oc2ccccc2)cc1 the results were STAT3 activator 52, TNF necrop inh -10, STAT1 blocker 23, STAT3 blocker 62* and zVAD death inh 0.
CSc1nc(-c2ccccc2)[nH]c(=S)c1C(C)=O was read as STAT3 activator 133*, TNF necrop inh 0, STAT1 blocker 5, STAT3 blocker -32 and zVAD death inh 0.
CCSc1nnc(NC(=O)c2ccc(Br)s2)s1 was read as STAT3 activator 84, TNF necrop inh -1, STAT1 blocker 0, STAT3 blocker 18 and zVAD death inh 0.
COc1ccc(N/C=C2\CCc3ccccc3C2=O)cc1 was read as STAT3 activator 25, TNF necrop inh -2, STAT1 blocker 76*, STAT3 blocker 90* and zVAD death inh 15.
`Fc1ccccc1CNc1ccc(Cl)cc1` gave STAT3 activator 88, TNF necrop inh 81*, STAT1 blocker -13, STAT3 blocker 22 and zVAD death inh 97*.
